The nature of data set [1]: Cytotoxicity against human CEM-SS cells infected with HIV1 3B after 6 days by XTT assay. The data set is classed as cell-based. Particulars: read-out: TC50. (Formazan colour is commonly taken as a measure of viable cells.)
Data set [2] concerns Human immunodeficiency virus 1. The experiment in a line: Antiviral activity against HIV1 3B infected in human CEM-SS cells assessed as inhibition of viral replication after 6 days by XTT assay. The data set is classed as functional, organism-based. In short, it runs like this: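 Peptides were added in triplicate at six serial concentrations, 0.32–100 μg/ml. Cultures were held at 37°C, 5% CO2 for 6 days, then stained with XTT. EC50 (virus inhibition) and TC50 (cell viability) were derived from the XTT read-out, and TI was taken from these.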

Data set [3] can be described thus: Therapeutic index, ratio of TC50 for human CEM-SS cells infected with HIV1 3B to EC50 for HIV1 3B infected in human CEM-SS cells. It is filed as cell-based. Particulars: read-out: TI. In short, it runs like this: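 CEM-SS cells (2.5 × 10^3/well) in RPMI 1640 with 10% heat-inactivated FBS were infected with HIV-1 IIIB (MOI 0.0005–0.001). Peptides were added in triplicate at six serial concentrations, 0.32–100 μg/ml. Cultures were held at 37°C, 5% CO2 for 6 days, then stained with XTT. EC50 (virus inhibition) and TC50 (cell viability) were derived from the XTT read-out, and TI was taken from these.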

Data set [4] concerns Escherichia coli. As to the kind of experiment: Antibacterial activity against Escherichia coli K-12. It is filed as functional, organism-based.
Where [5] appears, read: Human immunodeficiency virus 1, 3B, CEM-SS, 144 h.

Calls of active or inactive are those of the source. The calls are words filed in the database; no cut-off is given here. Some results are limits rather than exact numbers.

In general, EC50 refers to the concentration giving half of the maximal effect.

`CC[C@H](C)[C@H](NC(=O)[C@H](CCCNC(=N)N)NC(=O)[C@H](CC(C)C)NC(=O)[C@H](CCC(N)=O)NC(=O)[C@H](CCCCN)NC(=O)[C@H](CC(C)C)NC(=O)[C@H](CC(C)C)NC(=O)[C@H](CC(C)C)NC(=O)[C@@H](NC(=O)[C@H](CCCCN)NC(=O)[C@H](CC(=O)O)NC(=O)[C@H](C)NC(=O)[C@@H](NC(=O)[C@H](CCCCN)NC(=O)[C@H](CCCCN)NC(=O)[C@H](CC(=O)O)NC(=O)[C@@H](NC(=O)[C@@H](N)Cc1cnc[nH]1)C(C)C)C(C)C)C(C)C)C(=O)N[C@@H](CCSC)C(=O)N[C@@H](CCCNC(=N)N)C(=O)N[C@@H](CC(C)C)C(=O)N[C@@H](CC(C)C)C(=O)N[C@H](C(=O)N[C@@H](CCCNC(=N)N)C(=O)N[C@@H](CC(C)C)C(=O)O)[C@@H](C)O` [SPINIGERIN]: the CC50 at 144 h in data set [1] was over 33.3 µM. For the same compound, the half-maximal effective concentration (EC50) in data set [2] (setting [5]) was determined as 3.05 µM. Besides, the selectivity ratio in data set [3] was over 10.9.
For “H-IWLTALKFLGKHAAKHLAKQQLSKL-OH [Lycotoxin I]” the same measures were 2.4 µM, over 35.2 µM and under 0.07.
H-IKWKKLLRAAKRIL-NH2: in data set [1], the CC50 at 144 h is 1.3 µM. Moreover, the EC50 in data set [2] (setting [5]) is over 57.6 µM. Moreover, the selectivity ratio in data set [3] is under 0.02.
For the compound H-GFKRIVQRIKDFLRNLV-NH2, the CC50 at 144 h in data set [1] came out at 10.8 µM. For the same compound, the EC50 in data set [2] (setting [5]) is 0.76 µM. Also, the selectivity ratio in data set [3] turned out to be 14.2.
Take H-GFKDLLKGAAKALVKTVLF-NH2 [Ascaphin-8]: in data set [1], the CC50 at 144 h amounted to 2.9 µM. Further, the EC50 in data set [2] (setting [5]) was 1.2 µM. The selectivity ratio in data set [3] stood at 2.4.
As to H-ILGPVLGLVSRTLRRVLGIL-OH, the CC50 at 144 h in data set [1] was found to be 8.7 µM. The half-maximal effective concentration (EC50) in data set [2] (setting [5]) worked out at 2.2 µM. For the same compound, in data set [3], the selectivity ratio was found to be 3.9.
On to H-GLFDIIKKIAESW-OH, for which, in data set [1], the CC50 at 144 h was found to be 37 µM. In data set [2] (setting [5]), the EC50 amounted to 11.7 µM. The selectivity ratio in data set [3] came out at 3.2.
For the compound `CC[C@H](C)[C@H](NC(=O)[C@H](CC(C)C)NC(=O)[C@@H]1CCCN1C(=O)[C@H](Cc1ccccc1)NC(=O)[C@H](CC(C)C)NC(=O)[C@@H](N)Cc1ccccc1)C(=O)N[C@H](C(=O)N[C@@H](CO)C(=O)N[C@@H](Cc1ccccc1)C(=O)N[C@@H](CC(C)C)C(=O)N[C@@H](CO)C(=O)N[C@@H](CCCCN)C(=O)N[C@H](C(=O)N[C@@H](CC(C)C)C(=O)O)C(C)C)[C@H](C)O`, the CC50 at 144 h in data set [1] is 34.6 µM. Further, in data set [2] (setting [5]), the concentration giving a half-maximal response (EC50) is 16.7 µM. Besides, the selectivity ratio in data set [3] is 2.07.
As to “H-VFQFLGRIIHHVGNFVHGFSHVF-OH [Clavanin B]”, the CC50 at 144 h in data set [1] came out at 37.1 µM. For the same compound, in data set [2] (setting [5]), the concentration giving a half-maximal response (EC50) came out at 7.1 µM. The selectivity ratio in data set [3] is over 5.18.
For H-GLRRLLGRLLRRLGRLLLR-OH the same measures were 25.7 µM, 4.4 µM and 5.8.
Take H-SWKSMAKKLKEYMEKLKQRA-OH [Latarcin 3a]: the CC50 at 144 h in data set [1] is over 40.3 µM. For the same compound, the EC50 in data set [2] (setting [5]) is 32.7 µM. Also, in data set [3], the selectivity ratio is over 1.23.
With H-GWLKKIESIIDAF-OH, the CC50 at 144 h in data set [1] was over 65.8 µM. The EC50 in data set [2] (setting [5]) came to 29.5 µM. Besides, the selectivity ratio in data set [3] is over 2.2.
For H-GFLDIIEKIAKSW-OH the same measures were over 65.8 µM, 10.5 µM and over 6.3.
For “H-GLLGLLGSVVSHVVPAIVGHF-NH2 [Maculatin 1.3]” the same measures were 8.02 µM, 4 µM and 2.01.
For H-GWFDIIKKIASEL-OH, the CC50 at 144 h in data set [1] was 38.9 µM. The EC50 in data set [2] (setting [5]) is 10.7 µM. Also, the selectivity ratio in data set [3] is 3.6.
Consider H-GLRSRIWLWVLLMIWQESNRFKRM-OH, for which, in data set [1], the CC50 at 144 h is over 32.1 µM. For the same compound, the 50% effective concentration (EC50) in data set [2] (setting [5]) was determined as 1.25 µM. Also, in data set [3], the selectivity ratio was over 25.7.
Consider H-GLRSKIWLWVLLMIWQESNKFKKM-OH, for which the CC50 at 144 h in data set [1] is over 32.9 µM. Further, the EC50 in data set [2] (setting [5]) was 31.6 µM. Moreover, in data set [3], the selectivity ratio was over 1.04.
For “H-GIWDTIKSMGKVFAGKILQNL-NH2 [Brevinin-2]” the same measures were 7.42 µM, 1.65 µM and 4.49.
As to “H-LLKELWTKIKGAGKAVLGKIKGLL-OH [Ponericin L2]”, the CC50 at 144 h in data set [1] is 24.7 µM. In data set [2] (cem-ss), the EC50 came to 1.4 µM. Further, the selectivity ratio in data set [3] was 17.6.
For the compound H-GWFDVVKHIAKRF-NH2, the CC50 at 144 h in data set [1] was found to be 10.6 µM. Moreover, the 50% effective concentration (EC50) in data set [2] (setting [5]) was 2.99 µM. The selectivity ratio in data set [3] worked out at 3.55.
Regarding `CC[C@H](C)[C@H](NC(=O)[C@H](CCCCN)NC(=O)[C@H](CCC(=O)O)NC(=O)[C@H](CCCCN)NC(=O)[C@H](CO)NC(=O)[C@H](CCCCN)NC(=O)[C@H](CCCNC(=N)N)NC(=O)[C@H](Cc1ccccc1)NC(=O)[C@H](Cc1ccccc1)NC(=O)[C@H](CC(=O)O)NC(=O)CNC(=O)[C@H](CC(C)C)NC(=O)[C@@H](N)CC(C)C)C(=O)NCC(=O)N[C@@H](CCCCN)C(=O)N[C@@H](CCC(=O)O)C(=O)N[C@@H](Cc1ccccc1)C(=O)N[C@@H](CCCCN)C(=O)N[C@@H](CCCNC(=N)N)C(=O)N[C@H](C(=O)N[C@H](C(=O)N[C@@H](CCC(N)=O)C(=O)N[C@@H](CCCNC(=N)N)C(=O)N[C@H](C(=O)N[C@@H](CCCCN)C(=O)N[C@@H](CC(=O)O)C(=O)N[C@@H](Cc1ccccc1)C(=O)N[C@@H](CC(C)C)C(=O)N[C@@H](CCCNC(=N)N)C(=O)N[C@@H](CC(N)=O)C(=O)N[C@@H](CC(C)C)C(=O)N[C@H](C(=O)N1CCC[C@H]1C(=O)N[C@@H](CCCNC(=N)N)C(=O)N[C@H](C(=O)N[C@@H](CCC(=O)O)C(=O)N[C@@H](CO)C(=O)O)[C@@H](C)O)C(C)C)[C@@H](C)CC)C(C)C)[C@@H](C)CC`, the result in data set [4] was inactive.
As to H-SLSRFLRFLKIVYRRAF-NH2, the CC50 at 144 h in data set [1] was determined as 8.6 µM. The EC50 in data set [2] (setting [5]) came out at 0.83 µM. Also, the selectivity ratio in data set [3] came to 10.4.
In the case of H-GIIDIAKKLFESW-OH, the CC50 at 144 h in data set [1] is over 65.8 µM. Moreover, in data set [2] (setting [5]), the EC50 came out at 20.1 µM. In addition, in data set [3], the selectivity ratio is over 3.3.
As to H-GLKKLLGKLLKKLGKLLLK-OH, in data set [4], the outcome was Active. For the same compound, the CC50 at 144 h in data set [1] was 25.1 µM. Also, the EC50 in data set [2] (setting [5]) was over 47.5 µM. Further, the selectivity ratio in data set [3] is under 0.5.

(Values after ChEMBL document CHEMBL1240406, “Identification of novel human immunodeficiency virus type 1-inhibitory peptides based on the antimicrobial peptide database” (Antimicrob Agents Chemother, 2010).)
